The values below come from PMC12638245 (Nature Metabolism, 2025).

The test system of one assay is ChREBP. The following applies: G3P added to HEK293T cells expressing ChREBP and MLX; cited from earlier work.
Another assay concerns circulating FGF21. The assay is described as follows: Serum FGF21 ELISA in mice given 5%. The following applies: mice of each genotype, 5% (w/v) glycerol in drinking water for 2 days, vs water. Type of assay: in vivo, mouse. In short, it runs like this:
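Mice aged 8–16 weeks, single-housed for 2 days on chow with water or 5% (w/v) glycerol. Blood taken at decapitation; serum spun 8,000g, 10 min, 4 °C. Sandwich ELISA: samples 2 h at room temperature, HRP-conjugated anti-FGF21 2 h, substrate 30 min, read at 450 nm with 570 nm correction. Haemolysed samples excluded; genotype-blinded analysis; two-way ANOVA with Tukey.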
Background: An ELISA detects its analyte on a solid surface through an enzyme-linked reagent.

Assay [1] relates to hepatic G3P, hexose phosphates, pentose phosphates. The assay is described as follows: Targeted LC-MS metabolomics of mouse liver. Type of assay: in vivo. The method in brief:
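Freeze-clamped liver powder (2.0 mg) spiked with 13C3-G3P (2.28 µM final) or a 13C yeast extract internal standard (hexose/pentose phosphates). Boiling 25% 10 mM HEPES/75% ethanol extraction, 55 °C 5 min, sonication, spin at 16,100g, dried, diluted 20-fold. Ion-pair reversed-phase UHPLC (tributylamine/acetic acid, methanol gradient), negative-mode targeted MS2. G3P and hexose phosphates quantified; pentose phosphates relative only.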

Assay [2] concerns hepatic ChREBP transcription programme. Type of assay: in vivo, mouse. The following applies: liver. The method in brief: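 Mice aged 8–16 weeks, single-housed on chow with water or 5% (w/v) glycerol as the only drink for 2 days. Livers freeze-clamped in liquid nitrogen. RNA from 20 mg liver, DNase-treated, RIN >5.0; libraries from 150 ng RNA. Paired-end 150 bp sequencing, >20 million read pairs per sample. HTSeq counts, TMM normalisation in edgeR, GLMs with sequencing batch as covariate.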

Setting [3] is: genotype and/or addition of glycerol.

The structures appear in SMILES notation.

Turning to `O=P(O)(O)OCC(O)CO` (centres unmarked) [G3P, glycerol-3-phosphate], the “protection of ChREBP from thermal precipitation” value in the assay on ChREBP is recorded as “protected ChREBP from thermal precipitation”.
With `OCC(O)CO` [glycerol], in the assay on circulating FGF21, the “circulating FGF21” value is “significantly elevated circulating FGF21”. Further, in assay [1] (setting [3]), the “hepatic concentrations of hexose phosphates” value is “not altered” and the “relative levels of pentose phosphates in liver” value was “unaffected”. For the same compound, the “hepatic G3P level” value in assay [1] (glycerol-exposed male mice, each of the four genotypes, vs water) is “tended to be higher”. In assay [2] (Slc25a13-/- Gpd2-/- double mutant), the “induction of ChREBP transcripts by glycerol” value is listed as “no further induction”. Further, in assay [2] (addition of glycerol), the Srebf1 expression result is on record as “unaffected”. In assay [2] (wild-type and single mutant strains), the “induction of ChREBPα transcript by glycerol” value was “two- to threefold”.
